These results are taken from ChEMBL document CHEMBL1121817, “Synthesis and pharmacological properties of 1,2,3,4,5,6-hexahydro-1,6-methano-2-benzazocines” (J Med Chem, 1981).

“And” between values parts separate entries of the source, which are not always exact repeats. Equal entries are not always repeated. The source made the active and inactive calls. The rule behind the calls is not given here.

The nature of data set [1]: Analgesic potency was determined by the Eddy hotplate method on mice expressed as lethal dose. The format is ADME, organism-based. Particulars: mouse, in vivo. In outline:
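Toxicity was tested in mice in the same series, using aqueous solutions of the hydrochloride, hydrobromide or oxalate salt, and LD50 is reported in mg/kg. When material was scarce, deaths out of ten mice given a single 50 mg/kg dose were recorded instead.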

For data set [2], the species on record is Mus musculus. Put plainly: Analgesic potency was determined by the Eddy hotplate method on mice. It counts as functional.
The species named for data set [3] is Mus musculus. Put plainly: Analgesic potency was determined by the Eddy hotplate method on mice expressed as effective dose. The format is functional. In outline: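 Mouse Eddy hot-plate test. Compounds were given as aqueous solutions of the hydrochloride, hydrobromide or oxalate salt. ED50 is reported in mg/kg and μmol/kg, with a range in parentheses for some entries.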

The species entered for data set [4] is Mus musculus. Put plainly: Analgesic potency was determined by the Eddy hotplate method on mice expressed as effective dose; IA=Inactive. It counts as functional, organism-based. Put shortly: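 Mice, Eddy hot-plate analgesia. Test compounds given as aqueous solutions of their hydrochloride, hydrobromide or oxalate salts. ED50 reported in mg/kg and μmol/kg, some with a range in parentheses. Where full activity could not be reached without toxicity, an approximate value is cited. Lethality was scored as LD50 in mg/kg or as deaths per ten mice at 50 mg/kg.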

A word on the LD50: it is the dose at which mortality reaches 50%. Higher therefore signals a less toxic substance. One may read the ED50 as the dose at which the effect has come halfway, by size or by number of responders.

Compound `Cl.c1ccc2c(c1)C1CCCNC2C1` (stereo unspecified) had an LD50 in data set [1] of 225 mg/kg. Further, the ED50 in data set [2] is 12 mg/kg and 57 µmol/kg.
`CC(C)=CCN1CCCC2CC1c1ccccc12.Cl` (stereo unspecified): the LD50 in data set [1] came out at 65 mg/kg. In addition, the ED50 in data set [2] was 48 mg/kg and 173 µmol/kg.
Consider `O=C(O)C(=O)O.c1ccc2c(c1)C1CCCNC2C1` (stereo unspecified), for which the LD50 in data set [1] was determined as 225 mg/kg.
On to `Br.Oc1ccc2c(c1)C1CCCN(CCc3ccccc3)C2C1` (stereo unspecified), for which the ED50 in data set [3] was 14 mg/kg and 37 µmol/kg.
On to `CN1CCCC2CC1c1ccc(O)cc12` (stereo unspecified), for which the ED50 entry in data set [4] is “inactive”.
With `COc1ccc2c3c1O[C@H]1[C@@H](O)C=C[C@H]4[C@@H](C2)N(C)CC[C@@]341.COc1ccc2c3c1O[C@H]1[C@@H](O)C=C[C@H]4[C@@H](C2)N(C)CC[C@@]341.O.O=P(O)(O)O.O=P(O)(O)O` [CODEINE PHOSPHATE], the ED50 in data set [2] is 6.8 mg/kg and 17 µmol/kg.
With `COc1ccc2c(c1)C1CCCNC2C1.O=C(O)C(=O)O` (stereo unspecified), the ED50 in data set [3] was 64 mg/kg and 218 µmol/kg.
Consider `COc1ccc2c(c1)C1CCCN(CCc3ccccc3)C2C1` (stereo unspecified), for which the ED50 entry in data set [4] is “inactive”.
In turn, `CCCN1CCCC2CC1c1ccccc12.Cl` (stereo unspecified) yielded an LD50 in data set [1] of 75 mg/kg. In addition, the ED50 in data set [2] is 28 mg/kg and 112 µmol/kg.
With `C=CCN1CCCC2CC1c1ccccc12.Cl` (stereo unspecified), the LD50 in data set [1] was found to be 110 mg/kg. The ED50 in data set [2] was 28 mg/kg and 112 µmol/kg.
`O=C(O)C(=O)O.c1ccc(CCN2CCCC3CC2c2ccccc23)cc1` (stereo unspecified) yielded an LD50 in data set [1] of 225 mg/kg.
Regarding `Br.CCCN1CCCC2CC1c1ccc(O)cc12` (stereo unspecified), the ED50 in data set [3] is 32 mg/kg and 103 µmol/kg.
Consider `CC(C)=CCN1CCCC2CC1c1ccccc12.O=C(O)C(=O)O` (stereo unspecified), for which the LD50 in data set [1] was 130 mg/kg.
The compound `COc1ccc2c(c1)C1CCCN(C)C2C1.O=C(O)C(=O)O` (stereo unspecified) yielded an LD50 in data set [1] of 157 mg/kg. Moreover, the 50% effective dose (ED50) in data set [3] is 16 mg/kg and 52 µmol/kg.
With `CCCN1CCCC2CC1c1ccccc12.O=C(O)C(=O)O` (stereo unspecified), in data set [1], the LD50 is 110 mg/kg.
For `COc1ccc2c(c1)C1CCCN(CC=C(C)C)C2C1.O=C(O)C(=O)O` (stereo unspecified), in data set [4], the ED50 entry was “inactive”. This compound had an LD50 in data set [1] of 300 mg/kg.
For the compound `Br.CN1CCCC2CC1c1ccccc12` (stereo unspecified), the ED50 in data set [2] was 45 mg/kg and 168 µmol/kg.
The compound `C=CCN1CCCC2CC1c1ccccc12.O=C(O)C(=O)O` (stereo unspecified) returned an LD50 in data set [1] of 150 mg/kg.
Regarding `Cl.c1ccc(CCN2CCCC3CC2c2ccccc23)cc1` (stereo unspecified), the LD50 in data set [1] was 225 mg/kg. The ED50 in data set [2] is 86 mg/kg and 246 µmol/kg.
